# In ChEMBL document CHEMBL4138085, “Design, synthesis and antimicrobial evaluation of novel benzimidazole-incorporated sulfonamide analogues” (Eur J Med Chem, 2017):
# Active and inactive are the calls of the source. The calls are words filed in the database; no cut-off is given here.
# Columns and labels:
# Albumin [1] = target: T1, Albumin (Homo sapiens, UniProt P02768); experiment: Binding affinity to human serum albumin at 273 K by modified Stern-Volmer method; type: ADME; conditions: isolated protein
# T1 sequence (P02768 whole entry): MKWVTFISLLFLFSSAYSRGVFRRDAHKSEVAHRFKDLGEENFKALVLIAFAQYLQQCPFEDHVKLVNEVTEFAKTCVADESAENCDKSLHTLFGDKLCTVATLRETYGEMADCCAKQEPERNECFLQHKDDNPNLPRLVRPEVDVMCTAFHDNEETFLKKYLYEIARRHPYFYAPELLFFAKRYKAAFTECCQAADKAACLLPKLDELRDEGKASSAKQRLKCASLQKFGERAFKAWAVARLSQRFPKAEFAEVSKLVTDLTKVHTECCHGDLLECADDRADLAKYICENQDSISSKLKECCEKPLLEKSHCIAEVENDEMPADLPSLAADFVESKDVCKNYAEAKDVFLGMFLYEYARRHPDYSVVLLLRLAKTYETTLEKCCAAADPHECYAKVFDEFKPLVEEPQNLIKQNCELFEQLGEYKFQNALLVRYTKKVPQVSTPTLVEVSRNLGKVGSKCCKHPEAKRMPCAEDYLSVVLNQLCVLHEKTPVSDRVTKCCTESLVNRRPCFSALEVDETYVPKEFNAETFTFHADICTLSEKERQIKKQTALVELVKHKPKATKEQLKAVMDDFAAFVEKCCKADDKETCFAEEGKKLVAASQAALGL
# Albumin [2] = target: T1, Albumin; experiment: Binding affinity to human serum albumin assessed as Gibbs free energy change at 293 K by van't Hoff plot analysis; type: ADME; conditions: isolated protein
# Calf thymus DNA [3] = experiment: Binding affinity to calf thymus DNA assessed as hyperchromic effect up to 1.6 10^-5 mol/L by UV-vis absorption spectra analysis; type: nucleic-acid assay; conditions: Bos taurus
# Procedure, shortened: (§1)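 Calf thymus DNA was held at a fixed concentration and titrated with increasing amounts of compound. UV-vis absorption spectra were recorded, following the DNA absorption maximum at 260 nm.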
# Pseudomonas aeruginosa = experiment: Antibacterial activity against Pseudomonas aeruginosa ATCC 27853 after 24 hrs by NCCLS two fold broth microdilution method; type: functional; conditions: ATCC 27853, 24 h
# Procedure, shortened: (§2)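 Two-fold serial broth microdilution in 96-well plates following NCCLS. Plates were inoculated and incubated at 37 °C for 24 h, with growth read visually and spectrophotometrically. MIC was taken as the lowest concentration giving complete growth inhibition. Run in triplicate, with a DMSO-plus-inoculum solvent control.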
# Salmonella typhi [4] = experiment: Antibacterial activity against Bacillus typhi after 24 hrs by NCCLS two fold broth microdilution method; type: functional, Salmonella enterica subsp. enterica serovar Typhi; conditions: Salmonella enterica
# Procedure, shortened: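 Two-fold serial broth microdilution per NCCLS. DMSO stocks diluted in Mueller–Hinton broth to 512, 256, 128, 64, 32, 16, 8, 4, 2, 1, 0.5 µg/mL. Chloromycin and norfloxacin as reference drugs; DMSO with inoculum, no drug, as solvent control. Incubation 37 °C for 24 h. Growth read visually and spectrophotometrically. MIC is the lowest concentration completely inhibiting growth; triplicate.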
# Staphylococcus aureus [5] = experiment: Antibacterial activity against methicillin-resistant Staphylococcus aureus N315 after 24 hrs by NCCLS two fold broth microdilution method; type: functional; conditions: N315, 24 h
# Procedure, shortened: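 Two-fold serial broth microdilution per NCCLS. Chloromycin and norfloxacin as reference drugs; DMSO with inoculum, no drug, as solvent control. Incubation 37 °C for 24 h. Growth read visually and spectrophotometrically. MIC is the lowest concentration completely inhibiting growth; triplicate.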
# Albumin [6] = target: T1, Albumin; experiment: Binding affinity to human serum albumin at 293 K by scatchard plot analysis; type: ADME; conditions: isolated protein
# Albumin [7] = target: T1, Albumin; experiment: Binding affinity to human serum albumin assessed as quenching constant at 313 K by fluorescence spectroscopic analysis; type: ADME; conditions: isolated protein
# Procedure, shortened: (§3)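 Intrinsic fluorescence of HSA (single Trp-214, emission peak 348 nm) was recorded with increasing compound concentration at several temperatures. Quenching data were fitted to the Stern-Volmer equation F0/F = 1 + KSV[Q] = 1 + Kqτ0[Q] to give KSV, and Kq was derived via τ0.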
# Bacillus = experiment: Antibacterial activity against Bacillus proteus ATCC 13315 after 24 hrs by NCCLS two fold broth microdilution method; type: functional; conditions: ATCC 13315, 24 h
# Procedure, shortened: (§4)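 Two-fold serial broth microdilution in 96-well plates following NCCLS. Compounds were dissolved in DMSO as stocks, then diluted in Mueller–Hinton broth to final concentrations of 0.5–512 µg/mL. Plates were inoculated and incubated at 37 °C for 24 h, with growth read visually and spectrophotometrically. MIC was taken as the lowest concentration giving complete growth inhibition. Run in triplicate, with a DMSO-plus-inoculum solvent control.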
# Aspergillus flavus [8] = experiment: Potency index, ratio of Fluconazole MIC to compound MIC for Aspergillus flavus; type: functional
# Cyberlindnera jadinii = experiment: Antifungal activity against Candida utilis after 24 hrs by NCCLS two fold broth microdilution method; type: functional; conditions: Williopsis jadinii
# Procedure, shortened: (§5)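 Two-fold serial microdilution following NCCLS. A spore suspension in sterile distilled water was prepared from one-day-old cultures grown on Sabouraud agar and adjusted to a final 1–5 × 10^3 spores/mL. DMSO stocks were diluted in RPMI 1640 to eleven concentrations (0.5–512 µg/mL), inoculated and held at 35 °C for 24 h. Growth was read visually and spectrophotometrically, MIC was the lowest concentration with complete inhibition, and runs were in triplicate.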
# Albumin [9] = target: T1, Albumin; experiment: Binding affinity to human serum albumin assessed as quenching constant at 273 K by fluorescence spectroscopic analysis; type: ADME; conditions: isolated protein; procedure, shortened: as §3
# Pichia norvegensis = experiment: Antifungal activity against Candida mycoderma after 24 hrs by NCCLS two fold broth microdilution method; type: functional
# Candida albicans = experiment: Antifungal activity against Candida albicans ATCC 76615 after 24 hrs by NCCLS two fold broth microdilution method; type: functional; conditions: ATCC 76615, 24 h; procedure, shortened: as §5
# Albumin [10] = target: T1, Albumin; experiment: Binding affinity to human serum albumin assessed as Stern-Volmer quenching constant at 293 K by fluorescence spectroscopic analysis; type: ADME; conditions: isolated protein; procedure, shortened: as §3
# Escherichia coli = experiment: Antibacterial activity against Escherichia coli ATCC 8099 after 24 hrs by NCCLS two fold broth microdilution method; type: functional; conditions: ATCC 8099, 24 h; procedure, shortened: as §2
# Albumin [11] = target: T1, Albumin; experiment: Binding affinity to human serum albumin assessed as Gibbs free energy change at 313 K by van't Hoff plot analysis; type: ADME; conditions: isolated protein
# Salmonella typhi [12] = experiment: Potency index, ratio of Chloromycin MIC to compound MIC for Bacillus typhi; type: functional, Salmonella enterica subsp. enterica serovar Typhi
# Albumin [13] = target: T1, Albumin; experiment: Binding affinity to human serum albumin assessed as Stern-Volmer quenching constant at 273 K by fluorescence spectroscopic analysis; type: ADME; conditions: isolated protein; procedure, shortened: as §3
# Staphylococcus aureus [14] = experiment: Antibacterial activity against Staphylococcus aureus ATCC 25923 after 24 hrs by NCCLS two fold broth microdilution method; type: functional; conditions: ATCC 25923, 24 h; procedure, shortened: as §4
# Albumin [15] = target: T1, Albumin; experiment: Binding affinity to human serum albumin assessed as Stern-Volmer quenching constant at 313 K by fluorescence spectroscopic analysis; type: ADME; conditions: isolated protein; procedure, shortened: as §3
# Calf thymus DNA [16] = experiment: Binding affinity to calf thymus DNA by UV-vis absorption spectra analysis; type: nucleic-acid assay; conditions: Bos taurus; procedure, shortened: as §1
# Albumin [17] = target: T1, Albumin; experiment: Binding affinity to human serum albumin at 273 K by scatchard plot analysis; type: ADME; conditions: isolated protein
# Albumin [18] = target: T1, Albumin; experiment: Binding affinity to human serum albumin at 313 K by modified Stern-Volmer method; type: ADME; conditions: isolated protein
# Albumin [19] = target: T1, Albumin; experiment: Binding affinity to human serum albumin assessed as change in enthalpy at 273 K by van't Hoff plot analysis; type: ADME; conditions: isolated protein
# Bacillus subtilis = experiment: Antibacterial activity against Bacillus subtilis ATCC 21216 after 24 hrs by NCCLS two fold broth microdilution method; type: functional; conditions: ATCC 21216, 24 h; procedure, shortened: as §4
# Calf thymus DNA [20] = experiment: Binding affinity to calf thymus DNA assessed as increase in maximum absorption by UV-vis absorption spectra analysis; type: nucleic-acid assay; conditions: Bos taurus; procedure, shortened: as §1
# Albumin [21] = target: T1, Albumin; experiment: Binding affinity to human serum albumin assessed as quenching constant at 293 K by fluorescence spectroscopic analysis; type: ADME; conditions: isolated protein; procedure, shortened: as §3
# Calf thymus DNA [22] = experiment: Inhibition of neutral red binding to calf thymus DNA up to 0.48 10^-5 mol/L by UV-vis absorption spectra analysis; type: nucleic-acid assay; conditions: Bos taurus
# Albumin [23] = target: T1, Albumin; experiment: Binding affinity to human serum albumin assessed as change in entropy at 273 K by van't Hoff plot analysis; type: ADME; conditions: isolated protein
# Albumin [24] = target: T1, Albumin; experiment: Binding affinity to human serum albumin up to 1.6 10^-5 mol/L by UV-vis absorption spectra analysis; type: ADME; conditions: isolated protein
# Albumin [25] = target: T1, Albumin; experiment: Binding affinity to human serum albumin by fluorescence spectroscopic analysis; type: ADME; conditions: isolated protein
# Albumin [26] = target: T1, Albumin; experiment: Binding affinity to human serum albumin at 293 K by modified Stern-Volmer method; type: ADME; conditions: isolated protein
# Albumin [27] = target: T1, Albumin; experiment: Binding affinity to human serum albumin assessed as Gibbs free energy change at 273 K by van't Hoff plot analysis; type: ADME; conditions: isolated protein
# Micrococcus luteus = experiment: Antibacterial activity against Micrococcus luteus ATCC 4698 after 24 hrs by NCCLS two fold broth microdilution method; type: functional; conditions: NCTC 2665, 24 h; procedure, shortened: as §4
# Albumin [28] = target: T1, Albumin; experiment: Binding affinity to human serum albumin at 313 K by scatchard plot analysis; type: ADME; conditions: isolated protein
# Saccharomyces cerevisiae = experiment: Antifungal activity against Saccharomyces cerevisiae after 24 hrs by NCCLS two fold broth microdilution method; type: functional; procedure, shortened: as §5
# Calf thymus DNA [29] = experiment: Binding affinity to calf thymus DNA assessed as hypochromic effect up to 1.6 10^-5 mol/L by UV-vis absorption spectra analysis; type: nucleic-acid assay; conditions: Bos taurus; procedure, shortened: as §1
# Aspergillus flavus [30] = experiment: Antifungal activity against Aspergillus flavus after 24 hrs by NCCLS two fold broth microdilution method; type: functional; procedure, shortened: as §5
compound,measurement,setting,value
CC(=O)Nc1ccc(S(=O)(=O)Cc2nc3ccccc3n2Cc2ccc(Cl)cc2Cl)cc1,Ka,Albumin [1],11100 M⁻¹
same,deltaG,Albumin [2],-5.2682 kcal/mol
same,Activity,Calf thymus DNA [3],Active
same,MIC,Pseudomonas aeruginosa,16 µg/mL
same,MIC,Salmonella typhi [4],4 µg/mL
same,MIC,Staphylococcus aureus [5],128 µg/mL
same,Kb,Albumin [6],59300 M⁻¹
same,Kq,Albumin [7],4.72 ×10¹² L/mol/s
same,MIC,Bacillus,32 µg/mL
same,Ratio,Aspergillus flavus [8],16
same,MIC,Cyberlindnera jadinii,128 µg/mL
same,Kq,Albumin [9],8.2 ×10¹² L/mol/s
same,MIC,Pichia norvegensis,512 µg/mL
same,MIC,Candida albicans,512 µg/mL
same,KSV,Albumin [10],4.08 ×10⁴ L/mol
same,MIC,Escherichia coli,8 µg/mL
same,deltaG,Albumin [11],-5.7639 kcal/mol
same,Ratio,Salmonella typhi [12],8
same,KSV,Albumin [13],5.25 ×10⁴ L/mol
same,MIC,Staphylococcus aureus [14],64 µg/mL
same,KSV,Albumin [15],3.02 ×10⁴ L/mol
same,K,Calf thymus DNA [16],1.52 ×10⁴ L/mol
same,Kb,Albumin [17],65600 M⁻¹
same,Ka,Albumin [18],10600 M⁻¹
same,deltaH,Albumin [19],-0.196 kcal/mol
same,MIC,Bacillus subtilis,16 µg/mL
same,Activity,Calf thymus DNA [20],Dose-dependent effect
same,Kq,Albumin [21],6.38 ×10¹² L/mol/s
same,inhibition,Calf thymus DNA [22],Active
same,deltaS,Albumin [23],74.429 J/mol/K
same,Activity,Albumin [24],Active
same,Activity,Albumin [25],Dose-dependent effect
same,Ka,Albumin [26],10800 M⁻¹
same,deltaG,Albumin [27],-5.0523 kcal/mol
same,MIC,Micrococcus luteus,128 µg/mL
same,Kb,Albumin [28],42100 M⁻¹
same,MIC,Saccharomyces cerevisiae,128 µg/mL
same,Activity,Calf thymus DNA [29],inactive
same,MIC,Aspergillus flavus [30],32 µg/mL
